# Measured values as given in ChEMBL document CHEMBL2407062, “Synthesis and anticancer activities of 5,6,7-trimethoxy-N-phenyl(ethyl)-4-aminoquinazoline derivatives” (Eur J Med Chem, 2013).
# The source made the active and inactive calls. No cut-off for these calls is given here.
# What was measured:
# PC-3 [1] = experiment: Induction of apoptosis in human PC3 cells assessed as apoptotic rate at 10 uM after 48 hrs by annexin-V FITC and propidium iodide staining-based FACS flow cytometric analysis relative to control; assay type: functional
# How it was run: (§1)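 PC3 cells (RPMI 1640 with 10% heat-inactivated FBS, 37 °C, 5% CO2) exposed to compound for 24, 48 or 72 h; 0.1% DMSO as negative control. Cells at 1 × 10⁶/mL washed twice in cold PBS, resuspended in binding buffer, stained with Annexin V-FITC and PI. Apoptosis ratio is early (Annexin+/PI−) plus late (Annexin+/PI+) apoptotic cells.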
# PC-3 [2] = experiment: Induction of apoptosis in human PC3 cells assessed as apoptotic rate at 20 uM after 72 hrs by annexin-V FITC and propidium iodide staining-based FACS flow cytometric analysis relative to control; assay type: functional; how it was run: as §1
# PC-3 [3] = experiment: Induction of apoptosis in human PC3 cells assessed as apoptotic rate at 10 uM after 24 hrs by annexin-V FITC and propidium iodide staining-based FACS flow cytometric analysis relative to control; assay type: functional; how it was run: as §1
# PC-3 [4] = experiment: Induction of apoptosis in human PC3 cells assessed as apoptotic rate at 10 uM after 72 hrs by annexin-V FITC and propidium iodide staining-based FACS flow cytometric analysis relative to control; assay type: functional; how it was run: as §1
# PC-3 [5] = experiment: Induction of apoptosis in human PC3 cells assessed as apoptotic rate at 20 uM after 24 hrs by annexin-V FITC and propidium iodide staining-based FACS flow cytometric analysis relative to control; assay type: functional; how it was run: as §1
# PC-3 [6] = experiment: Induction of apoptosis in human PC3 cells assessed as compact nucleus at 10 uM after 72 hrs by Hoechst 33258 staining-based fluorescence microscopic analysis; assay type: functional, cell-based
# How it was run: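 PC3 cells treated 72 h, then stained with Hoechst 33258 and viewed by fluorescence microscopy. DMSO served as negative control. Live nuclei scored as uniformly light blue; apoptotic nuclei bright blue with condensed chromatin and karyopyknosis.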
# PC-3 [7] = experiment: Induction of apoptosis in human PC3 cells assessed as apoptotic rate at 30 uM after 72 hrs by annexin-V FITC and propidium iodide staining-based FACS flow cytometric analysis relative to control; assay type: functional; how it was run: as §1
# PC-3 [8] = experiment: Induction of apoptosis in human PC3 cells assessed as apoptotic rate at 30 uM after 48 hrs by annexin-V FITC and propidium iodide staining-based FACS flow cytometric analysis relative to control; assay type: functional; how it was run: as §1
# PC-3 [9] = experiment: Induction of apoptosis in human PC3 cells assessed as pycnosis at 10 uM after 48 hrs by AO/EB staining-based fluorescence microscopic analysis; assay type: functional, cell-based
# How it was run: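 PC3 cells seeded at 5 × 10⁴ cells/mL on sterile coverslips. Medium replaced with fresh medium plus 10% FBS containing compound, treated 24–72 h. Coverslips inverted onto acridine orange/ethidium bromide stain ([…] as printed) and read by fluorescence microscopy. Live cells scored green, early apoptotic green-yellow, late apoptotic orange, necrotic orange without condensed chromatin.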
# PC-3 [10] = experiment: Induction of apoptosis in human PC3 cells assessed as apoptotic rate at 30 uM after 24 hrs by annexin-V FITC and propidium iodide staining-based FACS flow cytometric analysis relative to control; assay type: functional; how it was run: as §1
# PC-3 [11] = experiment: Induction of apoptosis in human PC3 cells assessed as apoptotic rate at 20 uM after 48 hrs by annexin-V FITC and propidium iodide staining-based FACS flow cytometric analysis relative to control; assay type: functional; how it was run: as §1
# [12] = molecular target: T1, Mitogen-activated protein kinase; ERK1/ERK2 (Homo sapiens) (UniProt P27361+P28482); experiment: Inhibition of EGF-induced ERK1/2 phosphorylation in human PC3 cells at 1.28 uM incubated for 60 mins prior to EGF-treatment measured after 10 mins by Western blotting analysis; assay type: cell-based; conditions: PC-3
# How it was run: (§2)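 PC3 cells grown 36–48 h in RPMI 1640 with 10% FBS at 37 °C, then serum-starved 24 h. Treated with compound for 60 min, then EGF 10 ng/mL for 10 min; quenched on ice. Cells washed with cold PBS and lysed in NP-40/SDS buffer with Na3VO4 and NaF. Run on 10% SDS-PAGE, PVDF blot probed for pERK1/2 with actin as loading control, ECL detection.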
# PC-3 [13] = experiment: Induction of apoptosis in human PC3 cells assessed as apoptotic rate after 24 to 72 hrs by annexin-V FITC and propidium iodide staining-based FACS flow cytometric analysis; assay type: functional, cell-based
# How it was run: (§3)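 PC3 cells exposed to 1, 5 or 10 μM for 24, 48 or 72 h. Controls were 0.1% DMSO and HCPT 10 μM. Cells at 1 × 10⁶/mL washed twice with cold PBS, resuspended in binding buffer, stained with annexin V-FITC and PI. Apoptosis ratio is the sum of early (annexin+/PI−) and late (annexin+/PI+) fractions.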
# PC-3 [14] = experiment: Induction of necrosis in human PC3 cells at 10 uM after 72 hrs by AO/EB staining-based fluorescence microscopic analysis; assay type: cell-based; conditions: pc-3, 72 h
# How it was run: (§4)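 PC3 cells seeded at 5 × 10⁴ cells/mL on cover slips, then given fresh medium with 10% FBS plus compound, 10 μM for 24–72 h. HCPT 10 μM positive control. Stained with AO/EB (100 μg/mL) and examined by fluorescence microscopy. Green: live; green-yellow: early apoptotic; orange fragments: late apoptotic; orange without condensed chromatin: necrotic.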
# PC-3 [15] = experiment: Induction of apoptosis in human PC3 cells assessed as apoptotic rate at 1 to 10 uM by annexin-V FITC and propidium iodide staining-based FACS flow cytometric analysis; assay type: functional, cell-based; conditions: TDE = time-dependent effect; how it was run: as §3
# PC-3 [16] = experiment: Growth inhibition of human PC3 cells at 10 uM after 72 hrs by MTT assay relative to control; assay type: functional; conditions: Homo sapiens, PC-3, 72 h; read-out: GI
# How it was run: (§5)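 Cells in RPMI 1640 with 10% heat-inactivated FBS, 37 °C, 5% CO2. Seeded at 2 × 10³ cells per well. Compounds dissolved in DMSO, diluted in medium, tested at 1–100 μM for 72 h; 0.1% DMSO control. MTT read-out, absorbance at 595 nm. Mean ± SD of triplicate experiments. IC50 taken from the dose–response curve.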
# PC-3 [17] = experiment: Induction of apoptosis in human PC3 cells assessed as apoptotic cells at 10 uM after 72 hrs by Hoechst 33258 staining-based fluorescence microscopic analysis; assay type: functional, cell-based
# How it was run: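 PC3 cells treated at 1 and 10 μM for 72 h, then stained with Hoechst 33258 and viewed by fluorescence microscopy. DMSO negative control; HCPT 10 μM for 72 h positive control. Bright blue condensed nuclei were scored as apoptotic.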
# PC-3 [18] = experiment: Induction of apoptosis in human PC3 cells assessed as membrane blebbing at 10 uM after 24 to 72 hrs by AO/EB staining-based fluorescence microscopic analysis; assay type: functional, cell-based; how it was run: as §4
# BGC-823 [19] = experiment: Growth inhibition of human BGC823 cells after 72 hrs by MTT assay; assay type: functional, cell-based; conditions: BGC-823, 72 h; how it was run: as §5
# PC-3 [20] = experiment: Induction of apoptosis in human PC3 cells assessed as apoptotic rate at 1 uM after 48 hrs by annexin-V FITC and propidium iodide staining-based FACS flow cytometric analysis relative to control; assay type: functional; how it was run: as §3
# Bcap37 [21] = experiment: Growth inhibition of human Bcap37 cells after 72 hrs by MTT assay; assay type: functional, cell-based; conditions: Bcap37, 72 h; how it was run: as §5
# PC-3 [22] = experiment: Induction of apoptosis in human PC3 cells assessed as cell budding at 10 uM after 24 to 72 hrs by AO/EB staining-based fluorescence microscopic analysis; assay type: functional; how it was run: as §4
# PC-3 [23] = experiment: Induction of apoptosis in human PC3 cells assessed as DNA fragmentation at 10 uM by agarose gel electrophoretic analysis; assay type: functional, cell-based
# How it was run: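 PC3 cells treated at 10 μM. Apoptotic DNA fragments extracted, run on agarose gel electrophoresis, stained with Gold View.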
# PC-3 [24] = experiment: Growth inhibition of human PC3 cells at 1 uM after 72 hrs by MTT assay relative to control; assay type: functional; conditions: Homo sapiens, PC-3, 72 h; read-out: GI; how it was run: as §5
# BGC-823 [25] = experiment: Growth inhibition of human BGC823 cells at 10 uM after 72 hrs by MTT assay relative to control; assay type: functional; conditions: BGC-823, 72 h, read-out: GI; how it was run: as §5
# BGC-823 [26] = experiment: Growth inhibition of human BGC823 cells at 1 uM after 72 hrs by MTT assay relative to control; assay type: functional; conditions: BGC-823, 72 h, read-out: GI; how it was run: as §5
# Bcap37 [27] = experiment: Growth inhibition of human Bcap37 cells at 10 uM after 72 hrs by MTT assay relative to control; assay type: functional; conditions: Homo sapiens, Bcap37, 72 h; read-out: GI; how it was run: as §5
# Bcap37 [28] = experiment: Growth inhibition of human Bcap37 cells at 1 uM after 72 hrs by MTT assay relative to control; assay type: functional; conditions: Homo sapiens, Bcap37, 72 h; read-out: GI; how it was run: as §5
# PC-3 [29] = experiment: Induction of apoptosis in human PC3 cells assessed as apoptotic rate at 5 uM after 24 hrs by annexin-V FITC and propidium iodide staining-based FACS flow cytometric analysis relative to control; assay type: functional; how it was run: as §3
# PC-3 [30] = experiment: Induction of apoptosis in human PC3 cells assessed as apoptotic rate at 5 uM after 48 hrs by annexin-V FITC and propidium iodide staining-based FACS flow cytometric analysis relative to control; assay type: functional; how it was run: as §3
# PC-3 [31] = experiment: Growth inhibition of human PC3 cells after 72 hrs by MTT assay; assay type: functional, cell-based; conditions: PC-3, 72 h; how it was run: as §5
# PC-3 [32] = experiment: Induction of apoptosis in human PC3 cells assessed as apoptotic rate at 1 uM after 24 hrs by annexin-V FITC and propidium iodide staining-based FACS flow cytometric analysis relative to control; assay type: functional; how it was run: as §3
# PC-3 [33] = experiment: Induction of apoptosis in human PC3 cells assessed as apoptotic rate at 5 uM after 72 hrs by annexin-V FITC and propidium iodide staining-based FACS flow cytometric analysis relative to control; assay type: functional; how it was run: as §3
# PC-3 [34] = experiment: Induction of apoptosis in human PC3 cells assessed as late apoptotic cells at 10 uM after 72 hrs by AO/EB staining-based fluorescence microscopic analysis; assay type: functional, cell-based; how it was run: as §4
# PC-3 [35] = experiment: Induction of apoptosis in human PC3 cells assessed as pycnosis at 10 uM after 24 to 72 hrs by AO/EB staining-based fluorescence microscopic analysis; assay type: functional, cell-based; how it was run: as §4
# [36] = molecular target: T1, Mitogen-activated protein kinase; ERK1/ERK2 (Homo sapiens); experiment: Inhibition of EGF-induced ERK1/2 phosphorylation in human PC3 cells at 10 uM incubated for 60 mins prior to EGF-treatment measured after 10 mins by Western blotting analysis; assay type: cell-based; conditions: PC-3; how it was run: as §2
# PC-3 [37] = experiment: Induction of apoptosis in human PC3 cells at 10 uM after 24 to 72 hrs by AO/EB staining-based fluorescence microscopic analysis; assay type: functional, cell-based; how it was run: as §4
# PC-3 [38] = experiment: Induction of apoptosis in human PC3 cells assessed as apoptotic rate at 1 uM after 72 hrs by annexin-V FITC and propidium iodide staining-based FACS flow cytometric analysis relative to control; assay type: functional; how it was run: as §3
# T1 sequence (P27361 whole entry, looked up): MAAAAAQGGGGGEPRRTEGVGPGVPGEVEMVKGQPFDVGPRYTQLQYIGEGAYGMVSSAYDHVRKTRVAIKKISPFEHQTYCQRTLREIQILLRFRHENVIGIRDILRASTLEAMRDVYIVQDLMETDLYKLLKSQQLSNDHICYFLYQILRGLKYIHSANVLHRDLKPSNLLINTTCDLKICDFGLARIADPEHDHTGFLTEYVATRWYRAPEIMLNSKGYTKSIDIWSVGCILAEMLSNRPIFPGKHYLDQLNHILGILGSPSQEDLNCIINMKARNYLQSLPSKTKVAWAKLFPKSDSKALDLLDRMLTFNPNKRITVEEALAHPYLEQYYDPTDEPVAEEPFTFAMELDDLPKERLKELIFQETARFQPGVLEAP
# T1 sequence (P28482 whole entry, looked up): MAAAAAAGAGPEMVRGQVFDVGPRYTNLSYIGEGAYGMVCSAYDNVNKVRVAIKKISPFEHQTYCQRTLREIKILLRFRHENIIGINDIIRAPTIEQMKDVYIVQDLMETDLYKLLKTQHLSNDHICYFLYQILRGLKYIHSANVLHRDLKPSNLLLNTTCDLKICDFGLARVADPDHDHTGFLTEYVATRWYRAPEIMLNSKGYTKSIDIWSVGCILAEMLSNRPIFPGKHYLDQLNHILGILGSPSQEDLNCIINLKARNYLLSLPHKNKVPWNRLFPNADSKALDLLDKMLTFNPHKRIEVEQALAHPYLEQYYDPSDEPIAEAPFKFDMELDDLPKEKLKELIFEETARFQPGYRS
smiles,measurement,setting,value
CC[C@@]1(O)C(=O)OCc2c1cc1n(c2=O)Cc2cc3cc(O)ccc3nc2-1 [HYDROXYCAMPTOTHECIN],Activity,PC-3 [1],8.3%
same,Activity,PC-3 [2],19.8%
same,Activity,PC-3 [3],5.7%
same,Activity,PC-3 [4],17%
same,Activity,PC-3 [5],7.4%
same,Activity,PC-3 [6],Active
same,Activity,PC-3 [7],38.2%
same,Activity,PC-3 [8],12.8%
same,Activity,PC-3 [9],Active
same,Activity,PC-3 [10],11.9%
same,Activity,PC-3 [11],11.9%
COc1cc2ncnc(NCCc3ccccc3F)c2c(OC)c1OC,inhibition,[12],Active
same,Activity,PC-3 [1],16.4%
same,Activity,PC-3 [13],Dose-dependent effect
same,Activity,PC-3 [14],Non-toxic
same,Activity,PC-3 [15],tde
same,inhibition of growth at 10 µM,PC-3 [16],90.6%
same,Activity,PC-3 [3],10.9%
same,Activity,PC-3 [17],Active
same,Activity,PC-3 [18],Active
same,IC50,BGC-823 [19],3.2 µM
same,Activity,PC-3 [4],31.8%
same,Activity,PC-3 [20],9.5%
same,IC50,Bcap37 [21],3.1 µM
same,Activity,PC-3 [22],Active
same,Activity,PC-3 [23],Active
same,inhibition of growth at 1 µM,PC-3 [24],22.6%
same,inhibition of growth at 10 µM,BGC-823 [25],88.2%
same,inhibition of growth at 1 µM,BGC-823 [26],38.7%
same,inhibition of growth at 10 µM,Bcap37 [27],90.4%
same,inhibition of growth at 1 µM,Bcap37 [28],46.5%
same,Activity,PC-3 [29],8.2%
same,Activity,PC-3 [30],11.1%
same,IC50,PC-3 [31],6.2 µM
same,Activity,PC-3 [32],5.1%
same,Activity,PC-3 [33],19.8%
same,Activity,PC-3 [34],Active
same,Activity,PC-3 [35],Active
same,inhibition,[36],Active
same,Activity,PC-3 [37],Active
same,Activity,PC-3 [38],11.6%
